Data set [1] addresses T1, Sigma intracellular receptor 2 (Rattus norvegicus, UniProt Q5U3Y7).
T1 sequence (Q5U3Y7 whole entry): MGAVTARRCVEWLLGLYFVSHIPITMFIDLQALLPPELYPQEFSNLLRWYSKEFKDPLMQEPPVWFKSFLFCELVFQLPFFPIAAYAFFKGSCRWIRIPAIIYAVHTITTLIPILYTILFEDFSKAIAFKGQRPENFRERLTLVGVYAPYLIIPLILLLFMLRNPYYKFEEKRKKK
Put plainly: Displacement of [3H]-di-o-tolylguanidine from sigma2 receptor in rat liver membrane incubated for 120 mins by liquid scintillation counting method relative to control. In kind it is cell membranes. In a few lines:
(§1)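 Competitive binding with [3H]di-o-tolylguanidine on rat liver membranes. Single-concentration values are % inhibition of radioligand binding at 1 µM test compound. Ki values are n = 3 (±SEM), except low-affinity compounds, which were measured once.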
Background: In a radioligand displacement assay an active substance lowers the binding of a labelled ligand.

The nature of data set [2]: Selectivity for sigma1 receptor in guinea pig brain membrane over sigma2 receptor in rat liver membrane. In kind it is cell membranes.
The test system of another data set is DU-145. Put plainly: Antiproliferative activity against human DU145 cells assessed as reduction in cell viability at 10 uM incubated for 72 hrs by SRB assay. In kind it is functional, cell-based. In a few lines:
(§2)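 Cells from ATCC were grown in RPMI 1640 with 10% FBS, glutamine and penicillin-streptomycin. Seeding was 1×10^3 (lung) or 2×10^3 (prostate) cells/well. After 24 h, compounds were added at 10 µM for 72 h. Cells were fixed with 10% TCA and stained with sulforhodamine B for 30 min. Dye was solubilized in Tris base and OD read at 510 nm. Results are expressed as % of DMSO-treated cells.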
A general note: Sulforhodamine B stains cellular protein and so reports cell mass.

The target in data set [3] is Sigma non-opioid intracellular receptor 1 (Cavia porcellus, UniProt Q60492). Description: Displacement of [3H]-pentazocine from sigma1 receptor in guinea pig brain membrane incubated for 120 mins by liquid scintillation counting method. In kind it is cell membranes.
Sigma non-opioid intracellular receptor 1, sequence (Q60492 whole entry): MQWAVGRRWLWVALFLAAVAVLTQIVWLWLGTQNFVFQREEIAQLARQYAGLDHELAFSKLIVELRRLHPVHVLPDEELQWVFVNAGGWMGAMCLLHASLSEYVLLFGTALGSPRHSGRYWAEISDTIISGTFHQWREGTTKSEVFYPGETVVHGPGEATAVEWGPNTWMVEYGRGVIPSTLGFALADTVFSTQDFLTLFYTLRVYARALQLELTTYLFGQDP
For the next data set, the species on record is Sus scrofa. Put plainly: Displacement of [3H]-MK-801 from NMDA receptor PCP binding site in pig brain cortex at 1 uM incubated for 150 mins by liquid scintillation counting method relative to control. In kind it is tissue-based.
Data set [4] in a line: n-octanol/aqueous buffer distribution coefficient, log D of compound at pH 7.4 by LC-MS analysis. In kind it is physicochemical. In a few lines:
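Micro shake-flask method using 20 mM MOPS buffer pH 7.4 and n-octanol, mutually pre-saturated for 24 h. DMSO was kept below 1%. Three buffer:octanol volume ratios (1:1, 1:2, 2:1) were each run three times (n = 9). Tubes were vortexed 2 min and centrifuged 10 min at 20 °C. The aqueous layer was quantified by LC-MS against a matrix-matched calibration, and logD calculated from that concentration.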

Data set [5] in a line: Metabolic stability in mouse liver microsomes assessed as parent compound remaining measured after 90 mins in presence of NADPH.
Data set [6] in a line: Drug metabolism in mouse liver microsomes assessed as metabolite 2-((1R,3S)-3-phenylcyclohexyl)ethanamine formation measured after 90 mins in presence of NADPH by LC-MS analysis. In kind it is ADME, Microsome. Conditions: 1.5 h. In a few lines:
(§3)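 Incubation with mouse liver microsomes and NADPH for 90 min at 37 °C. Metabolites were identified by LC-MS with collision-induced dissociation.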
(Liver microsomes are vesicles of endoplasmic reticulum, rich in cytochrome P450 enzymes.)

Data set [7] is described as follows: Drug metabolism in mouse liver microsomes assessed as metabolite 4-((1S,3R)-3-(2-(benzylamino)ethyl)cyclohexyl)benzene-1,2-diol formation measured after 90 mins in presence of NADPH by LC-MS analysis. In kind it is ADME, Microsome. As to conditions: 1.5 h. In a few lines: as §3
Data set [8] addresses Sigma non-opioid intracellular receptor 1 (Rattus norvegicus) (UniProt Q9R0C9). Description: Agonist activity at sigma1 receptor in rat PC12 cells assessed as reduction in KCl-induced Ca2+ influx at 10 nM measured after 30 mins by Fura2AM dye based fluorescence microscopic analysis. In kind it is cell-based. As to conditions: PC-12. In a few lines:
(§4)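 Single PC12 cells loaded with 0.5 µM fura-2-AM plus 0.01% Pluronic F-127, 30 min, 37 °C, in HEPES saline pH 7.4 (138 mM NaCl, 6 mM KCl, 2 mM CaCl2). Cells were then washed 30 min and perfused. Test compounds were at 10 nM, and Ca2+ influx was triggered with KCl. Excitation was at 340/380 nm and emission at 510 nm. The F340/F380 ratio was calibrated with KD 224 nM. 10–20 cells per slide, ≥5 independent experiments.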

For data set [9] the target is unchanged. Description: Antagonist activity at sigma1 receptor in rat PC12 cells assessed as reduction in opipramol activity by measuring increase in Ca2+-influx at 10 nM measured after 30 mins in presence of KCl by Fura2AM dye based fluorescence microscopic analysis relative to control. In kind it is cell-based. Also on record: scale not given: the % may be the effect or the level left. In a few lines: as §4

Data set [10] deals with T2, Sigma intracellular receptor 2 (Rattus norvegicus) (UniProt Q5U3Y7).
T2 sequence (whole entry): T1 sequence (Q5U3Y7 whole entry)
Description: Displacement of [3H]-di-o-tolylguanidine from sigma2 receptor in rat liver membrane at 1 uM incubated for 120 mins by liquid scintillation counting method relative to control. In kind it is cell membranes. In a few lines: as §1

The test system of a further data set is CWR22R. Put plainly: Antiproliferative activity against human 22Rv1 cells assessed as reduction in cell viability at 10 uM incubated for 72 hrs by SRB assay. In kind it is functional, cell-based. In a few lines: as §2
Another data set has as its system NCI-H441. Description: Antiproliferative activity against human NCI-H441 cells assessed as reduction in cell viability at 10 uM incubated for 72 hrs by SRB assay. In kind it is functional, cell-based. In a few lines: as §2
The next data set deals with PC-3. Description: Antiproliferative activity against human PC-3 cells assessed as reduction in cell viability at 10 uM incubated for 72 hrs by SRB assay. In kind it is functional, cell-based. In a few lines: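 PC3 prostate cancer cells grown adherent in RPMI 1640 with 2% glutamine, 10% FBS and 1% penicillin-streptomycin. Seeded at 2 × 10^3 cells/well; compound added at 10 µM 24 h later for 72 h. Cells fixed in 10% TCA, stained with sulforhodamine B 30 min, washed with 1% acetic acid, dye solubilised in Tris base, OD read at 510 nm; viability given as % of DMSO-treated cells.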

Another data set relates to NCI-H358. Description: Antiproliferative activity against human NCI-H358 cells assessed as reduction in cell viability at 10 uM incubated for 72 hrs by SRB assay. In kind it is functional, cell-based. In a few lines: as §2
The next data set relates to NCI-H522. Description: Antiproliferative activity against human NCI-H522 cells assessed as reduction in cell viability at 10 uM incubated for 72 hrs by SRB assay. In kind it is functional, cell-based. In a few lines: as §2

Molecules are shown by their SMILES. Activity calls are given as the source filed them. The calls are words filed in the database; no cut-off is given here.

A word on the Ki: it is a dissociation constant, usually derived from enzyme kinetics or from competition with a known ligand. In general, inhibition refers to the percentage by which the read-out fell short of the control. A word on the logD: it is the decadic logarithm of the distribution of all forms, ionised or not, between an organic phase and buffer at a given pH. By fraction remaining is commonly meant what is left of the initial amount, in per cent.

Sigma non-opioid intracellular receptor 1 (Rattus norvegicus), sequence (Q9R0C9 whole entry, the tested form may be a part): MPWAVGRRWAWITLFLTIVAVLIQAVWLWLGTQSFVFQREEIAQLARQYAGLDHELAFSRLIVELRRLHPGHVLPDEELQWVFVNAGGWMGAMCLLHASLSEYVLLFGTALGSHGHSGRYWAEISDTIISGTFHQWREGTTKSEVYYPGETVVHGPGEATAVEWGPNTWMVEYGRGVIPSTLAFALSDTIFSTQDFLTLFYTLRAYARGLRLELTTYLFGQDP

Consider `c1ccc(CNCC[C@H]2CCC[C@@H](c3ccccc3)C2)cc1`, for which the Ki in [1] stood at 47 nM; in data set [3] it was 1.3 nM. For the same molecule, the Selectivity ratio in [2] is 35. Moreover, the result with DU-145 was Active.

On to `c1ccc(CNCC[C@@H]2CCC[C@H](c3ccccc3)C2)cc1` [listing 1 of 2 here], for which, in the data set on DU-145, the result was Active.

For `c1ccc(CNCC[C@@H]2CCC[C@@H](c3ccccc3)C2)cc1` (relative stereo) [listing 1 of 2 here], the Ki in data set [1] amounted to 268 nM; in data set [3], 2.4 nM.

`c1ccc(CNCC[C@@H]2CCC[C@@H](c3ccccc3)C2)cc1` [listing 1 of 2 here]: the Selectivity ratio in data set [2] came to 35. For the same molecule, the outcome with DU-145 was inactive.

Regarding `c1ccc(CCCCNCCC2CCCC(c3ccccc3)C2)cc1` (mixture of isomers), the Ki in data set [1] was 93 nM; in data set [3], 3 nM. The same molecule gave an inhibition in the data set filed under Sus scrofa of 11%.

Take `c1ccc(CNCC[C@H]2CCC[C@H](c3ccccc3)C2)cc1`: the logD in [4] came to 3.34. The Ki came to 46 nM in data set [1] and 1.4 nM in data set [3]. The Selectivity ratio in [2] amounted to 35. In addition, the outcome with DU-145 was inactive.

Turning to `CN(C)CC[C@@H]1CCC[C@H](c2ccccc2)C1`, the Ki in data set [1] turned out to be 76 nM; in data set [3] it was 14 nM.

For the molecule `c1ccc(CNCC[C@@H]2CCC[C@H](c3ccccc3)C2)cc1` [listing 2 of 2 here], the logD in data set [4] worked out at 3.23. Further, the Ki in [1] came to 49 nM; in data set [3], 0.61 nM. In [5], the fraction remaining at 1.5 h worked out at 43%. The Drug metabolism result in [6] and in data set [7] was “Metabolite_Detected” each time.

With `c1ccc([C@@H]2CCC[C@@H](CCN3CCCC3)C2)cc1` (relative stereo), the result in data set [8] was inactive. Further, the Ki amounted to 33 nM in [1] and 2 nM in data set [3]. The Activity in data set [9] (PC-12, filed as antagonist) turned out to be 100%. The inhibition in the data set filed under Sus scrofa was found to be 28%.

Consider `NCC[C@H]1CCC[C@H](c2ccccc2)C1`, for which the values for the inhibition (in the data set filed under Sus scrofa; in [10]) were 31% and 60%, respectively. In data set [3], this molecule came in with a Ki of 603 nM.

As to `c1ccc([C@H]2CCC[C@H](CCN3CCN(c4ccccc4)CC3)C2)cc1` (relative stereo), the inhibitory constant (Ki) in data set [1] came to 144 nM; in data set [3], 13 nM. Besides, the inhibition in the data set listed under Sus scrofa is 0%. Also, the outcome with DU-145 was inactive.

As for `c1ccc(CNCC[C@@H]2CCC[C@@H](c3ccccc3)C2)cc1` [listing 2 of 2 here], the Ki was found to be 57 nM in data set [1] and 1.8 nM in [3].

`NCC[C@H]1CCC[C@@H](c2ccccc2)C1`: the inhibition in the data set listed under Sus scrofa is 14%; in data set [10], 24%. In addition, the Ki in [3] came out at 138 nM.

For the molecule `NCC[C@@H]1CCC[C@@H](c2ccccc2)C1`, the inhibition in the data set filed under Sus scrofa was found to be 15%; in [10], 43%. The inhibitory constant (Ki) in data set [3] was found to be 43 nM.

Take `CN(C)CC[C@H]1CCC[C@@H](c2ccccc2)C1`: the values for the Ki in [1] and in [3] were 156 nM and 10 nM, respectively.

Turning to `NCC[C@@H]1CCC[C@H](c2ccccc2)C1`, the inhibition in the data set filed under Sus scrofa worked out at 11%; in data set [10], 38%. The molecule also yielded an inhibitory constant (Ki) in data set [3] of 167 nM.

On to `CN(C)CCC1CCCC(c2ccccc2)C1` (mixture of isomers), for which the results for the Ki in data set [1] and in [3] were 115 nM and 4.2 nM, respectively. This molecule yielded an inhibition in the data set listed under Sus scrofa of 25%.

Regarding `c1ccc(CNCC[C@@H]2CCC[C@@H](c3ccccc3)C2)cc1` (relative stereo) [listing 2 of 2 here], the outcome in data set [8] was inactive. Also, in [9] (PC-12, filed as antagonist), the Activity came out at 100%. The same molecule displayed an inhibition in the data set filed under Sus scrofa of 31%.

Turning to `c1ccc([C@H]2CCC[C@@H](CCN3CCCC3)C2)cc1` (relative stereo), the inhibitory constant (Ki) in [1] is 61 nM; in data set [3] it was 3.6 nM. Further, in the data set filed under Sus scrofa, the inhibition came out at 36%.

In the case of `c1ccc(CNCC[C@@H]2CCC[C@H](c3ccccc3)C2)cc1` (relative stereo) [listing 1 of 2 here], the Ki was determined as 130 nM in [1] and 1.8 nM in data set [3].

In the case of `c1ccc(CNCC[C@@H]2CCC[C@H](c3ccccc3)C2)cc1` (relative stereo) [listing 2 of 2 here], the outcome in data set [8] and in data set [9] (PC-12) was inactive. Besides, the outcome with CWR22R, in the data set on NCI-H441, with PC-3, with NCI-H358, in the data set with DU-145 and in the data set with NCI-H522 was Active. The same molecule returned an inhibition in the data set listed under Sus scrofa of 11%.

In the case of `c1ccc([C@H]2CCC[C@@H](CCN3CCN(c4ccccc4)CC3)C2)cc1` (relative stereo), the Ki was determined as 118 nM in [1] and 16 nM in data set [3]. The molecule also registered an inhibition in the data set listed under Sus scrofa of 0%. In the data set with DU-145, the result was inactive.

With `CCCN(CCC)CCc1ccc(OC)c(OCCc2ccccc2)c1`, in the data set on PC-3, the result was Active.

The record behind these values is ChEMBL document CHEMBL4732089, “Novel σ antagonists designed for tumor therapy: Structure - activity relationships of aminoethyl substituted cyclohexanes” (Eur J Med Chem, 2021).
